CHOP UPR activ: apoptotic UPR (CHOP) activation; activation, % at 10 µM; hit rate 0.34% among 330,000; AID 449763; CHO-CHOP luciferase reporter, luminescence; percent of tunicamycin response over DMSO baseline;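 active means at 10 µM dose, activation of 40% or more, normalized to positive control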
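measured by = luciferase luminescence | assay system = CHO-CHOP cells, stable luciferase reporter of PERK-eIF2a-CHOP signalling | amount = 500 reporter cells seeded per well | timing = 6 h compound exposure at 37 °C after overnight seeding | controls = positive tunicamycin 10 µg/mL, negative DMSO alone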
tim23-1 inh: tim23-1 yeast growth inhibition | hit rate 1.3% among 330,000 | AID 463212 | S. cerevisiae tim23-1 growth, BacTiter-Glo luminescence, 24 h | inhibition, % at 20 µM;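 active means growth inhibition of the mutant yeast at or above 50%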;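 further: temperature-sensitive mutant grown at 25 °C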
tim10-1 inh: tim10-1 yeast growth inhibition; hit rate 2.2% among 330,000; S. cerevisiae tim10-1 ts strain growth, BacTiter-Glo, 24 h; inhibition, % at 20 µM;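 active means inhibition of at least 40%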;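 further: mutant grown at 25 °C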
TIM10 inh: TIM10 yeast growth inhibition. S. cerevisiae TIM10 strain growth, BacTiter-Glo luminescence, 24 h. inhibition, % at 10 µM. hit rate 1.4% among 330,000;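 active means inhibition of 40% or more at the single tested concentration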;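 further: wild-type TIM10 isogenic control strain grown at permissive 25 °C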
XBP1 UPR activ: activators of adaptive arm of unfolded protein response (XBP1) | CHO-XBP1 luciferase reporter, IRE1-XBP1 UPR activation, luminescence; percent of tunicamycin response, DMSO as zero | activation, % at 20 µM | hit rate 0.33% among 330,000 | AID 463104;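 active means versus positive control, 20 µM dose yields 30% or more activation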
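Material: IRE1-XBP1 luciferase reporter CHO line / Quantity: one thousand reporter cells per well / Buffer or medium: F12 with 10% serum / Compound: 20 µM single concentration, DMSO 1% / Times: 6 h treatment, 37 °C / Detection: Steady-Glo luciferase glow luminescence, 10 min after reagent addition / Benchmarks: tunicamycin high, DMSO low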
tim10-1 confirm: tim10-1 yeast growth inhibition, confirmed | shares compounds with tim10-1 inh | S. cerevisiae tim10-1 ts strain growth, BacTiter-Glo, 24 h | inhibition, % at 20 µM | hit rate 56% among 7,400;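 active means inhibition of yeast growth at or above a set limit in either of two repeat tests at 20 µM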;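 further: tim10-1 mutant grown at permissive 25 °C to find synthetic lethal compounds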
TIM10 conf: TIM10 yeast growth inhibition, confirmed | S. cerevisiae tim10 strain growth, BacTiter-Glo luminescence, 24 h | shares compounds with TIM10 inh | hit rate 63% among 4,600 | inhibition, % at 10 µM;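 active means inhibition of yeast growth at or above a set limit in either of two replicates at 10 µM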; further: this counterscreen used the strain with wild-type TIM10
tim23-1 conf: tim23-1 yeast growth inhibition, confirmed | inhibition, % at 20 µM | shares compounds with tim23-1 inh | S. cerevisiae tim23-1 growth, BacTiter-Glo luminescence, 24 h | hit rate 83% among 4,400 | AID 463218;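 active means inhibition above about 39% in either of two replicate wells at 20 µM, limit read from the data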;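 further: temperature-sensitive tim23-1 mutant grown at 25 °C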
Large screens that a line does not name were inactive (follow-up assays come after a bar, where shown). In the library only some 3.9% were active in any assay of this set; here they are far more common.

Cc1ccccc1-n1cnc2cc(NCc3cccs3)ccc21	none
Cc1cc(C)n2nc(/C(C#N)=C/c3ccccn3)c(C#N)c2n1	tim23-1 inh 51.9, tim10-1 inh 61.7, TIM10 inh 51.1 | tim10-1 confirm 58.0 | TIM10 conf 52.4 | tim23-1 conf 75.4
COc1ccc(C(=O)O/N=C(\N)c2ccccc2)cc1	tim23-1 inh 79.8, tim10-1 inh 70.7, TIM10 inh 57.5 | tim10-1 confirm 68.0 | TIM10 conf 56.4 | tim23-1 conf 78.8
CNC(=O)NCC12CC3CC(CC(C3)C1)C2	none
O=C(NCCc1ccc(F)cc1)C1CCN(C(=O)Nc2ccccc2)CC1	none
CC(C)(C)C(=O)/C(=C/c1ccc(Cl)cc1)n1cncn1	tim23-1 inh 51.9, tim10-1 inh 50.8 | tim10-1 confirm 35.0 | tim23-1 conf inactive
Cc1csc(NC(=O)C2CCCN(S(=O)(=O)c3ccc(Br)s3)C2)n1 (centres undefined)	tim23-1 inh 55.0, tim10-1 inh 46.2 | tim10-1 confirm 37.9 | tim23-1 conf 50.7
Cc1cc(C(=O)O/N=C(\N)c2ccc(C(C)(C)C)cc2)no1	tim23-1 inh 69.6, tim10-1 inh 46.9, TIM10 inh 60.9 | tim10-1 confirm 58.0 | TIM10 conf 45.3 | tim23-1 conf 78.0
O=C(Nc1nc2ccccc2s1)C1CC(=O)N(c2ccc(Br)cc2)C1 (centres undefined)	tim23-1 inh 72.7, tim10-1 inh 49.3, TIM10 inh 45.9 | tim10-1 confirm 37.1 | TIM10 conf 36.3 | tim23-1 conf 74.3
Cc1ccccc1OCCn1c(S(=O)(=O)O)nc2c(N)ncnc21	none
C=C(C)COc1ccc2c(C)c(CC(=O)OC)c(=O)oc2c1C	tim23-1 inh 61.5, tim10-1 inh 80.4, TIM10 inh 86.5 | tim10-1 confirm 75.7 | TIM10 conf 87.5 | tim23-1 conf 64.8
COc1ccccc1/C=C/C(=O)OCC(=O)N1c2ccccc2CC1C (centres undefined)	none
CCCn1c(=O)c(C(=O)OCC)c(O)c2cc(Br)ccc21	none
CCCCSc1ccc2nc(-c3ccc(C#N)cc3)cn2c1	none
Cc1nnc(NC(=O)CCC(=O)N2CCN(S(=O)(=O)c3cc([N+](=O)[O-])ccc3C)CC2)s1	none
CCN1/C(=C\C=C(C(C)=O)C(C)=O)Sc2ccccc21	none
N/C(=N\OC(=O)c1ccc2ccccc2c1)c1ccncc1	tim23-1 inh 51.0, tim10-1 inh 65.0 | tim10-1 confirm 55.2 | tim23-1 conf 54.9
CC(/C=C1\N=C(SCc2ccccc2)SC1=O)=C\c1ccccc1	none
C[C@H](NC(=O)c1ccc(Cl)cc1)C(=O)OCn1nnc2ccccc2c1=O	none
COc1ccc(/C=C2\SC(N3CCc4ccccc4C3)=NC2=O)cc1	tim23-1 inh 65.1, tim10-1 inh 55.5, TIM10 inh 53.4 | tim10-1 confirm 50.4 | TIM10 conf inactive | tim23-1 conf 52.5
O=C1CC(c2cccc(Cl)c2)c2cc3c(cc2N1)CCC3 (centres undefined)	tim23-1 inh 60.3, tim10-1 inh 41.0 | tim10-1 confirm inactive | tim23-1 conf 56.5
COc1ccc(Cc2nnc(NC(=O)c3ccccc3)s2)cc1OC	none
CCN(CC(=O)Nc1ccc(NC(C)=O)cc1)C(=O)CCCSc1nc2ccccc2[nH]1	none
O=c1c2cc(Cl)ccc2nc(-c2ccccc2)n1O	tim23-1 inh 59.5, tim10-1 inh 48.2 | tim10-1 confirm inactive | tim23-1 conf 63.7
CC1=C(C#N)c2nc(N)c(C#N)c(C)c2/C1=C\c1ccc(C)cc1	tim23-1 inh 55.9, tim10-1 inh 73.3, TIM10 inh 82.2 | tim10-1 confirm 89.9 | TIM10 conf inactive | tim23-1 conf 68.3
Cc1cc(C)c(NC(=O)CNC(=O)c2cc([N+](=O)[O-])ccc2N2CCOCC2)c(C)c1	none

Assay outcomes from PubChem.
